Assay results from ChEMBL document CHEMBL4627246, “Pyroglutamide-Based P2X7 Receptor Antagonists Targeting Inflammatory Bowel Disease” (J Med Chem, 2020).
Activity calls are given as the source filed them. No rule for the calls is given here.

Target: T1, P2X purinoceptor 7 (Homo sapiens) (UniProt Q99572)
T1 sequence (whole entry): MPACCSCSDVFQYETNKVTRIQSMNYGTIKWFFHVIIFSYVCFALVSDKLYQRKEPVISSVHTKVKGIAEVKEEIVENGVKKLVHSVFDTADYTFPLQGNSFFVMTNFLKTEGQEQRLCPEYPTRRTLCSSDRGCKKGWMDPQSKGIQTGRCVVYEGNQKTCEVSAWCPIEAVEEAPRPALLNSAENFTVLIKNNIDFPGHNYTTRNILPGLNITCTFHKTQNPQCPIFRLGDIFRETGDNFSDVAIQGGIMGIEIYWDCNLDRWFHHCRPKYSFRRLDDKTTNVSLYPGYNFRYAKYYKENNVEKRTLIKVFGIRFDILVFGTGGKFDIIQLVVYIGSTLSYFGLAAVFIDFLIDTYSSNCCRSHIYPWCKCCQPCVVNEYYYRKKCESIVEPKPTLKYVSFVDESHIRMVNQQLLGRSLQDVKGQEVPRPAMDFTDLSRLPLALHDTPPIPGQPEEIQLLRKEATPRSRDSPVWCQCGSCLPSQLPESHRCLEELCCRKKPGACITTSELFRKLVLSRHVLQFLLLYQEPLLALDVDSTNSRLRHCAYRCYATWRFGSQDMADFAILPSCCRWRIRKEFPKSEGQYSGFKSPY
Assay: Inhibition of human P2X7 expressed in human HEK293 cells assessed as reduction in BzATP-stimulated TO-PRO-3 incorporation at 10 uM preincubated with compound and TO-PRO-3 for 15 mins prior to BzATP addition and measured after 1 hr by Fluo-3AM dye based flow cytometry relative to control
Assay type: cell-based
How it was run: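 HEK-293 cells overexpressing human P2RX7 loaded with Fluo-3 AM, then incubated with TO-PRO-3 (large pore uptake) and propidium iodide (viability) plus compound (10⁻⁵ M single point) for 15 min before BzATP 100 µM. After 1 h, flow cytometry; percentage of Fluo-3/TO-PRO-3 double-positive cells calculated. Mean of n ≥ 2 with positive control.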

Compound | inhibition
CN(C)/C=C1\C[C@H]2C(=O)N(Cc3ccccc3)C(N(C)C)N2C1=O (stereo partly specified) | 0%
O=C(Nc1ccc(Cl)cc1Cl)[C@@H]1CCC(=O)N1c1ccccc1 | 0%
O=C(NCc1ccc(Cl)cc1Cl)[C@@H]1CCC(=O)N1c1cccc2ncccc12 | 0%
CN(C)C1N(Cc2ccc(Cl)cc2Cl)C(=O)[C@@H]2CC(=O)C(=O)N12 (stereo partly specified) | 0%
COC(=O)[C@@H]1COC(=O)N1 | inactive
O=C(NCc1ccc(Cl)cc1Cl)[C@@H]1CCC(=O)N1c1ccncc1 | 0%
O=C(NCc1ccc(Cl)cc1Cl)C1CC(=O)N(c2cccs2)C1 (stereo unspecified) | 92%
C[C@H](NC(=O)[C@@H]1C/C(=C\N(C)C)C(=O)N1)c1ccccc1 | 0%
O=C1CC[C@@H](C(=O)NCc2cc(C(F)(F)F)ccc2Cl)N1 | inactive
O=C1CC[C@@H](C(=O)NC2CCCCC2)N1 | inactive
COC(=O)C1CNC(=O)C1 (stereo unspecified) | inactive
CN(C)/C=C1\C[C@@H](C(=O)NCc2ccc(Cl)cc2Cl)NC1=O | 53%
O=C1CC[C@@H](C(=O)NCc2ccc(Cl)cc2Cl)N1 | inactive
COc1cc(N2C(=O)[C@@H]3C/C(=C\N(C)C)C(=O)N3C2N(C)C)cc(OC)c1OC (stereo partly specified) | 0%
O=C1CC[C@@H](C(=O)Nc2ccc(Cl)cc2Cl)N1 | inactive
C[C@@H](c1ccccc1)N1C(=O)[C@@H]2C/C(=C\N(C)C)C(=O)N2C1N(C)C (stereo partly specified) | 0%
O=C(NCc1ccc(Cl)cc1Cl)[C@@H]1CCC(=O)N1c1cc(Cl)cc(Cl)c1 | 0%
O=C(NCc1ccc(Cl)cc1Cl)[C@@H]1CCC(=O)N1c1ccccc1Cl | 0%
O=C1CC[C@@H](C(=O)Nc2ccccc2)N1 | inactive
COc1ccccc1CNC(=O)[C@@H]1C/C(=C\N(C)C)C(=O)N1 | 0%
C[C@@H](NC(=O)[C@@H]1CCC(=O)N1)c1ccccc1 | inactive
COc1cc(NC(=O)[C@@H]2CCC(=O)N2)cc(OC)c1OC | inactive
COc1ccc(NC(=O)[C@@H]2CCC(=O)N2)c(OC)c1 | inactive
O=C1N[C@H](C(=O)O)CO1 | inactive
NC(=O)[C@@H]1CCC(=O)N1 | inactive

Compound | inhibition
O=C1CC[C@@H](C(=O)NCc2cccc(C(F)(F)F)c2Cl)N1 | inactive
COC(=O)[C@@H]1CCC(OC)=N1 | inactive
COC(=O)C1C/C(=C\N(C)C)C(=O)N1C(=O)OC (stereo unspecified) | inactive
COc1ccc(NC(=O)[C@@H]2CCC(=O)N2)cc1F | inactive
CCCCCCNC(=O)[C@@H]1CCC(=O)N1 | inactive
O=C1CC[C@@H](C(=O)NCc2ccncc2)N1 | inactive
O=C1CC[C@@H](C(=O)Nc2ccncc2)N1 | inactive
COc1ccc(CNC(=O)[C@@H]2CCC(=O)N2)c(OC)c1 | inactive
O=C1CC[C@@H](C(=O)NCCc2ccccc2)N1 | inactive
O=C(NCc1ccc(Cl)cc1Cl)[C@@H]1C/C(=N\O)C(=O)N1c1cccs1 | 76%
O=C1CC[C@@H](C(=O)NCC2CCCCC2)N1 | inactive
C[C@H](NC(=O)[C@@H]1CCC(=O)N1c1cccs1)c1ccc(Cl)cc1Cl | 0%
O=C1CC[C@@H](C(=O)NCc2ccccc2Cl)N1 | inactive
COC(=O)[C@@H]1CCC(=O)N1 | inactive
O=C1CC[C@@H](C(=O)NC2CC3CCC2C3)N1 (stereo partly specified) | inactive
O=C1CCCC(C(=O)O)N1 (stereo unspecified) | 0%
COc1ccccc1CNC(=O)[C@@H]1CCC(=O)N1 | inactive
CN(C)/C=C1\CC[C@@H](C(=O)NCc2ccc(Cl)cc2Cl)NC1=O | 6%
C[C@@H](NC(=O)[C@@H]1C/C(=C\N(C)C)C(=O)N1)c1ccccc1 | 0%
O=C1CC[C@@H](C(=O)NCCc2ccc(Cl)cc2Cl)N1 | inactive
CN(C)C(=O)[C@@H]1CCC(=O)N1c1ccccc1 | 0%
O=C(NCc1ccc(Cl)cc1Cl)[C@@H]1CCC(=O)N1c1cccc(C(F)(F)F)c1 | 0%
CN(C)/C=C1\C[C@H]2C(=O)N(CCc3ccccc3)C(N(C)C)N2C1=O (stereo partly specified) | 0%
C[C@H](NC(=O)[C@@H]1CCC(=O)N1)c1ccccc1 | inactive

More lines, now with the values ahead:

inhibition | Compound
inactive | COC(=O)[C@@H]1CCC(=O)N1Cc1ccc(Cl)cc1Cl
inactive | COC(=O)[C@@H]1CCC(=O)N1Cc1ccc(Br)cc1
inactive | Cc1ccc(NC(=O)[C@@H]2CCC(=O)N2)cc1
inactive | COC(=O)[C@@H]1CCC(=O)N1c1ccncc1
inactive | COc1ccc(NC(=O)[C@@H]2CCC(=O)N2)cc1
inactive | COC(=O)[C@@H]1CCC(=O)N1c1cc(Cl)cc(Cl)c1
inactive | O=C1CC[C@@H](C(=O)NCc2ccccc2)N1
inactive | COC(=O)[C@@H]1CCC(=O)N1c1ccc(C#N)cc1
inactive | COC(=O)[C@@H]1CCC(=O)N1c1ccc(Cl)cc1
inactive | COC(=O)[C@@H]1CCC(=O)N1Cc1ccc(C)cc1
inactive | COC(=O)[C@@H]1CCC(=O)N1Cc1ccccc1
0% | O=C(NCCc1ccccc1)[C@@H]1CCC(=O)N1Cc1ccc([N+](=O)[O-])cc1
inactive | COC(=O)[C@@H]1CCC(=O)N1c1ccc(OC)cc1
inactive | COC(=O)[C@@H]1CCC(=O)N1C
0% | O=C(NCc1ccccc1Cl)[C@@H]1CCC(=O)N1Cc1ccc(Cl)cc1Cl
0% | O=C(NCc1ccc(Cl)cc1Cl)[C@@H]1CCC(=O)N1Cc1ccc([N+](=O)[O-])cc1
inactive | COC(=O)[C@@H]1CCC(=O)N1c1cccc2ncccc12
inactive | COC(=O)[C@@H]1CCC(=O)N1c1cccs1
inactive | COc1ccc(CNC(=O)[C@@H]2CCC(=O)N2)cc1

inhibition | Compound
0% | O=C(NCc1ccccc1)[C@@H]1CCC(=O)N1Cc1ccccc1
inactive | COC(=O)[C@@H]1CCC(=O)N1Cc1ccc([N+](=O)[O-])cc1
inactive | COC(=O)[C@@H]1CCC(=O)N1c1ccccc1
0% | O=C(NCc1ccc(Cl)cc1Cl)[C@@H]1CCC(=O)N1Cc1ccc(Cl)cc1Cl
inactive | COC(=O)[C@@H]1CCC(=O)N1[Si](C)(C)C
0% | Cc1ccc(CN2C(=O)CC[C@H]2C(=O)NCCc2ccccc2)cc1
inactive | COC(=O)[C@@H]1CCC(=O)N1c1ccc(Cl)cc1Cl
inactive | COC(=O)[C@@H]1CCC(=O)N1Cc1ccc(Cl)cc1
inactive | COC(=O)[C@@H]1CCC(=O)N1Cc1ccc(OC)cc1
inactive | COC(=O)[C@@H]1CCC(=O)N1Cc1ccccc1Cl
0% | O=C(NCc1ccco1)[C@@H]1CCC(=O)N1Cc1ccc(Cl)cc1Cl
inactive | COC(=O)[C@@H]1CCC(=O)N1c1ccccc1Cl
inactive | COC(=O)[C@@H]1CCC(=O)N1C(c1ccc(Cl)cc1)c1ccc(Cl)cc1
inactive | COC(=O)[C@@H]1CCC(=O)N1C(c1ccccc1)c1ccccc1
inactive | COC(=O)[C@@H]1CCC(=O)N1c1ccoc1
inactive | COC(=O)[C@@H]1CCC(=O)N1c1cccc(C(F)(F)F)c1
85% | O=C(NCc1ccc(Cl)cc1Cl)[C@@H]1CCC(=O)N1Cc1ccccc1Cl
0% | O=C(NCCc1ccccc1)[C@@H]1CCC(=O)N1Cc1ccccc1
